Measurements as given in publication PMC3777270 (Biomaterials, 2010).

Test system: S. aureus strain MZ100
Assay: In vitro S. aureus biofilm formation on coated Ti slides
Type: cell-based, Staphylococcus aureus
Details: 5 h exposure to S. aureus, 0.1% crystal violet; for macroscopic appearance of crystal violet stained wells: digital photographs; for cell attachment in phase-contrast micrographs: 630×
Method in brief: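 Wells were formed on 20 nm Ti-coated glass slides with adhesive silicone isolators. PEGylated mono-, di- or tetravalent Ti-binding peptide coatings (500 μL) were applied in triplicate, held 2 h at RT and washed twice with PBS; uncoated Ti was included. Overnight TSB culture was diluted to ~5 × 10^7 CFU/mL in TSB + 0.2% glucose, then 5 h at 37 °C in a humidified chamber.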

Substance | macroscopic appearance of crystal violet stained wells | cell attachment in phase-contrast micrographs
(SKHKGGKHKGGKHKG)2K)2KSSGK(Biotin) –GGC–PEG [TBP4–PEG] | remained largely clear with small, disperse patches of staining | significantly fewer adhered bacteria
SKHKGGKHKGGKHKGSSGK(Biotin) –GGC–PEG [TBP1–PEG] | thick, dense biofilm | substantial cell attachment
(SKHKGGKHKGGKHKG)2KSSGK(Biotin) –GGC–PEG [TBP2–PEG] | thick, dense biofilm | slight decrease in cell density
